Among all 65,000 compounds or so, about 280 (0.43%) were called active. The entries come from a sample that favours actives as a whole. A number with no mark means an inactive call.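 Rule for the calls: active = inhibition above the mean of all tested compounds plus 3 SD (cut at about 52% in these data); inactive = the rest.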
molecular target: Nuclear receptor ROR-alpha (Homo sapiens) (UniProt P35398); experiment: suppression of basal RORA-driven reporter transcription – cell-based, luminescence, primary screen (AID 561); settings: CHO-K1 Gal4-RORA LBD luciferase reporter, at 10 µM, stronger effect = higher value
In short: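 test system = CHO-K1 Gal4-RORA LBD luciferase reporter cells | dosing = 10 µM single point | times = 20 h compound treatment, 37 °C | signal = luciferase luminescence | read-out = % inhibition of basal luciferase versus +RORA/-RORA DMSO controls | benchmarks = mock-transfected cells as 100%, +RORA DMSO cells as 0% | replicates = tested once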

Sequence of Nuclear receptor ROR-alpha (Homo sapiens) (P35398 whole entry, looked up, the tested form may be a part): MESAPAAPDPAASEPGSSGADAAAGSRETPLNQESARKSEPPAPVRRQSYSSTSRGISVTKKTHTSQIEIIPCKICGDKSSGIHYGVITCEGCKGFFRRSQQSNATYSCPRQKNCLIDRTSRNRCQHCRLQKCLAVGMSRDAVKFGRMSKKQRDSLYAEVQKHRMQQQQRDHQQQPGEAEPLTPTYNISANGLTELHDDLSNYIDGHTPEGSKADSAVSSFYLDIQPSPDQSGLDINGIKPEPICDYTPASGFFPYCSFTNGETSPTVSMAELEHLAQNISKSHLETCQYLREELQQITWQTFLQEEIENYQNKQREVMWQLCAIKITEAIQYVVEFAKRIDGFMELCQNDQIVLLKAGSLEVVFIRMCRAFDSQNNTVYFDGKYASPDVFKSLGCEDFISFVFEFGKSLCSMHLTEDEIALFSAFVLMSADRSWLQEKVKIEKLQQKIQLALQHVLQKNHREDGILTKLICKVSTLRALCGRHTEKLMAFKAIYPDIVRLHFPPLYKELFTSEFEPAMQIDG

With `COc1ccc(-c2nc(-c3ccccc3)no2)c(OC)c1` the inhibition was 78.4% (active).
For `Cc1ccsc1C(=O)OCC(=O)c1cc(C)n(CC2CCCO2)c1C` (stereo not drawn), the inhibition was 85.1% (active).
`Cn1c(-c2ccco2)nc2cc3ccccc3cc21` was tested, and the inhibition was 68.8% (active).
With `Fc1ccc2[nH]c3c(N4CCSCC4)ncnc3c2c1` the inhibition was 80.8% (active).
`Fc1ccc2[nH]c3c(N4CCN(Cc5ccc6c(c5)OCO6)CC4)ncnc3c2c1` was tested, and the inhibition was 86.3% (active).
With `CN(C)c1nc(N)nc(CSc2nnnn2-c2cccc3ccccc23)n1` the inhibition was 53.2% (active).
In the case of `COc1ccccc1-n1nnnc1S(=O)(=O)Cc1ccc(Cl)cc1`, the inhibition is reported as 54.4% (active).
For `CCNC(=O)CCc1nc(-c2ccc(C(C)(C)C)cc2)no1`, the inhibition was 88.3% (active).
In the case of `CC[C@H]1CN2CCc3cc(OC)c(OC)cc3[C@@H]2C[C@@H]1C[C@H]1NCCc2cc(OC)c(OC)cc21`, the inhibition is reported as 95.3% (active).
`CC[C@]1(O)CC2CN(CCc3c([nH]c4ccccc34)[C@@](C(=O)OC)(c3cc4c(cc3OC)N(C=O)[C@H]3[C@@](O)(C(=O)OC)[C@H](OC(C)=O)[C@]5(CC)C=CCN6CC[C@]43[C@@H]65)C2)C1` (stereo partly drawn) was tested, and the inhibition was 54% (active).
With `COc1ccc(-c2cc(C(F)(F)F)nc(S(C)(=O)=O)n2)cc1OC` the inhibition was 60.9% (active).
With `O=C(OC1CCOC1=O)c1ccc(-c2nc3ccccc3s2)s1` (stereo not drawn) the inhibition was 60.6% (active).

Compared with `COc1ccc(-c2noc(-c3cccc(OC)c3OC)n2)cc1OC`, `Cc1ccc(Cc2nc(-c3cccc(C)c3)no2)cc1` is higher in inhibition: -89.8% for the first, -51.5% for the second.

First: CCOc1ccc(Nc2oc(Cc3ccccc3)nc2C#N)cc1
Second: CCOc1ccc(S(=O)(=O)N(CC(=O)O)c2ccccc2)cc1
The inhibition of the first is lower: -25.7% for the first, 0% for the second.

Going from `O=C(CSc1nc2ccccc2[nH]1)c1cccs1` to `CN(Cc1ccccc1)c1nc2c(c(=O)[nH]c(=O)n2C)n1CCSc1nc2ccccc2[nH]1`, the inhibition rises from -56.5% to -1.9%.

First: O=C(CCSc1ccccc1)NCCSc1ccccn1
Second: COC(=O)CCSc1nccn1Cc1ccccc1
The inhibition of the first is lower: -13.3% for the first, 7.6% for the second.

First: O=c1c2cc3c(=O)n(CC4CCCO4)c(=O)c3cc2c(=O)n1CC1CCCO1 (stereo not drawn)
Second: O=C1C(C=NCC2CCCO2)=C(O)c2ccccc21 (stereo not drawn)
The inhibition of the first is higher: 5.9% for the first, -48.7% for the second.

Going from `O=C(Nc1cccc(-c2nnc(-c3ccccc3)o2)c1)C1CCCO1` (stereo not drawn) to `CC(=O)Nc1cccc(-c2cnc3ccccc3n2)c1`, the inhibition falls from -61.1% to -72.9%.

Going from `COC(=O)Cc1cc(=O)n(-c2nc3ccccc3s2)[nH]1` to `Cc1nc2nc(COc3ccccc3)[nH]n2c(=O)c1C`, the inhibition falls from 10.2% to -0.2%.

First: CC(=O)Nc1ccc(S(=O)(=O)N2CCN(CCCOc3cc(C)ccc3C)CC2)cc1
Second: CCOc1ccccc1NC(=O)CCN1CCN(S(=O)(=O)c2ccc(OC)cc2)CC1
The inhibition of the first is higher: 13.3% for the first, 0.6% for the second.

First: CC1(C)NC(=O)N(CCOc2cccc(Oc3ccccc3)c2)C1=O
Second: CCOC(=O)Nc1ccccc1N1C(=O)c2ccccc2C1=O
The inhibition of the first is higher: -0.4% for the first, -13% for the second.

First: CC(=O)NC(Cc1ccc(F)cc1)C(=O)O (stereo not drawn)
Second: O=C(O)CCC(=O)NCc1ccc2[nH]c3c(c2c1)CCCC3
The inhibition of the first is lower: 4.4% for the first, 11.8% for the second.

Going from `COc1ccccc1CNC(=O)CCCNS(=O)(=O)c1cccc2nsnc12` to `COc1ccccc1CNC(=O)C1CCN(c2nc3ccccc3o2)CC1`, the inhibition rises from 12.8% to 14%.

Going from `CS(=O)(=O)c1ccc2nc(NC(=O)C3C4C=CC(C4)C3C(=O)O)sc2c1` (stereo not drawn) to `Cc1ccc2nc(NC(=O)C3CCN(S(=O)(=O)c4ccc5c(c4)oc(=O)n5C)CC3)sc2c1`, the inhibition falls from 0.6% to -2.8%.

First: CCCCOc1ccc(-c2ncc(C(=O)OCC)c(N)n2)cc1
Second: CCOC(=O)c1ccc(NC(=O)Cn2nnc(-c3ccc(C)cc3)n2)cc1
The inhibition of the first is lower: -59.3% for the first, -41.7% for the second.

First: Cc1ccc(CNC(=O)C2CCCN(S(C)(=O)=O)C2)cc1 (stereo not drawn)
Second: CCS(=O)(=O)N1CCCC(C(=O)NCCCN(C)Cc2ccccc2)C1 (stereo not drawn)
The inhibition of the first is lower: -3.7% for the first, -3.1% for the second.

Going from `CCSc1nc(C)nc2c1oc1ccccc12` to `C#CCNc1nc(C(C)C)nc2c1nnn2Cc1ccccc1F`, the inhibition falls from -1% to -1.9%.

First: CCc1c(C)sc(NC(=O)c2ccc(Br)o2)c1C(=O)OC
Second: COc1ccccc1NC(=O)c1ccc(C)s1
The inhibition of the first is higher: 3.7% for the first, -48.9% for the second.

Compared with `CC1(C)CC(CCC(=O)Nc2ccccc2Cl)C(=O)O1` (stereo not drawn), `O=C(CC1OC(=O)c2ccccc21)NC1CCCCC1` (stereo not drawn) is higher in inhibition: 6.6% for the first, 7.6% for the second.

First: CN(C)/C=C/c1c(C#N)c(=O)ncn1Cc1ccccc1
Second: CC(C)OC(=O)C(C#N)c1nc2ccccc2nc1N1CCN(Cc2ccccc2)CC1 (stereo not drawn)
The inhibition of the first is higher: 15.5% for the first, -19.7% for the second.

First: Cc1ccc(Cn2nnc3c(=O)n(CC(=O)N4CCCCC4)cnc32)cc1
Second: COc1ccccc1-c1cc(C(=O)N2CCCCC2)no1
The inhibition of the first is higher: 19.7% for the first, -56.5% for the second.

Going from `O=C(NC1=NCCS1)c1ccc(Cl)s1` to `O=C(Nc1ccc(Cl)cc1)c1ccsn1`, the inhibition rises from -80.1% to -59.5%.

First: Cc1ccc(-n2ncc3c2ncn2nc(-c4ccco4)nc32)c(C)c1
Second: c1ccc(-n2ncc3c2ncn2c(CSc4nc5ccccc5s4)nnc32)cc1
The inhibition of the first is lower: -10.8% for the first, 25% for the second.

Compared with `O=c1oc2cc(O)ccc2cc1-c1ccc(F)cc1`, `CCn1c(=N)c(S(=O)(=O)c2ccc(F)cc2)cc2c(=O)n3ccccc3nc21` is higher in inhibition: -61.8% for the first, 13.5% for the second.

Compared with `CCCN(c1ccc(C(C)C)cc1)S(=O)(=O)c1c(C)[nH]c(=O)[nH]c1=O`, `Cc1noc(C)c1S(=O)(=O)Nc1ccc(C(=O)O)cc1` is higher in inhibition: -10.6% for the first, -7.4% for the second.

Compared with `O=C(O)CC(c1ccccc1)n1cnnn1` (stereo not drawn), `OCCCNC(c1ccccc1)c1ccc(O)cc1` (stereo not drawn) is higher in inhibition: 15.8% for the first, 24.8% for the second.

Going from `Cn1c(=O)c(C(=O)Nc2ncccn2)c(O)c2ccccc21` to `O=C(NCc1ccccn1)c1c(O)c2c([nH]c1=O)CCCC2`, the inhibition rises from -61% to 9.5%.

First: CC(=O)Oc1ccc(C(=O)Nc2nccs2)cc1
Second: COc1ccc(C(=O)Nc2ccc3c(c2)OCO3)cc1OC
The inhibition of the first is higher: -61% for the first, -69.8% for the second.

Compared with `COc1ccccc1C(=O)C(O)c1ccccc1OC` (stereo not drawn), `COc1cc(C2C(C(=O)Nc3ccccc3OC)=C(C)Nc3ncnn32)ccc1O` (stereo not drawn) is higher in inhibition: -19.7% for the first, -9.5% for the second.

Going from `O=C(c1cc(-c2cccs2)on1)N1CCCCC1` to `O=C(Nc1cccnc1)c1noc2c1CCCCC2`, the inhibition rises from -63.4% to 19.3%.

Going from `Cn1c(SCc2c(F)cccc2Cl)nnc1-c1cnccn1` to `Cn1c(SCC(=O)Nc2cccc(O)c2)nnc1-c1ccc(S(=O)(=O)N2CCOCC2)cc1`, the inhibition rises from -62.8% to -31.5%.

Compared with `Nc1ccc(-c2nnc(-c3ccc(-c4ccccc4)cc3)o2)cc1`, `CN(c1ccccc1)c1ccc(/C=c2\s/c(=C(/C#N)C(=O)C(C)(C)C)n(Cc3ccco3)c2=O)cc1` is higher in inhibition: -60.7% for the first, 11.3% for the second.

First: COc1ccc(OC)c(CNC(=O)C2CCCN(c3nc4ccccc4o3)C2)c1 (stereo not drawn)
Second: COc1ccc(OC)c(NC(=O)Cn2c(=O)oc3ccccc32)c1
The inhibition of the first is higher: 33.3% for the first, -7.4% for the second.

Compared with `Cc1cc(Cl)c(S(=O)(=O)Nc2ccc3c(c2)OCCO3)cc1OCC(N)=O`, `COc1ccc(Cl)cc1S(=O)(=O)Nc1cccc(C(=O)O)c1` is lower in inhibition: 22.5% for the first, 2.9% for the second.

First: OC1CN=C2Sc3ccccc3N2C1 (stereo not drawn)
Second: CCN1C(=O)/C(=C2\SC(N3CCCCC3)=NC2=O)c2ccccc21
The inhibition of the first is higher: 10.5% for the first, -84.9% for the second.

First: CCOc1ccccc1N(CC(=O)NC1CCCCC1)C(=O)CCCC(=O)Nc1ccccn1
Second: COCCCNC(=O)Cn1cc(C(=O)C2CC2)c2ccccc21
The inhibition of the first is lower: -9% for the first, -7.6% for the second.

Going from `CN1CCCC(OC(=O)COc2ccc(Br)cc2)C1` (stereo not drawn) to `CC1CCC(NC(=O)c2ccc(N3CCCC3=O)cc2)CC1` (stereo not drawn), the inhibition falls from -27% to -61.7%.

Compared with `Cc1cc(C)nc(NC(=O)Nc2ccccc2C(F)(F)F)n1`, `Cc1cccc(NC(=O)CSc2nc3c(c(=O)[nH]2)CCC3)c1C` is higher in inhibition: -29% for the first, 0.6% for the second.

Compared with `CC(C)CCNc1nc(N2CCCC2)c2c(c1C#N)CCN(C)C2`, `CCCCc1nc2ccccc2c(NC(=O)CN2CCN(C)CC2)c1CCC` is higher in inhibition: -5.2% for the first, -1.9% for the second.

Going from `COc1ccc(CN(C(=O)c2cccs2)c2nccs2)cc1OC` to `CCOC(=O)CSc1nncc2ccc(OC)c(OC)c12`, the inhibition rises from -6.9% to 21%.

First: O=C(C1CCC1)N1CCc2cc(S(=O)(=O)NCc3cccnc3)ccc21
Second: CCNS(=O)(=O)c1ccc(NC(=O)Nc2cccc(OC)c2)cc1
The inhibition of the first is lower: -16.5% for the first, 10% for the second.

Compared with `Cc1ccc(C(c2nnnn2C(C)(C)C)N2CCc3ccccc3C2)cc1` (stereo not drawn), `NC(=O)CSC1=Nc2ccccc2C2=NC(CCC(=O)NCc3ccc(F)cc3)C(=O)N12` (stereo not drawn) is higher in inhibition: -0.2% for the first, 17.5% for the second.

Going from `O=C(Nc1ccon1)c1cccc(Cl)c1` to `CCOC(=O)C1=C(CC)Nc2ccccc2N=C1NC(=O)c1cccc(S(=O)(=O)N2CCCC2)c1`, the inhibition falls from 2.2% to -0.9%.

Compared with `c1ccc2c(c1)OCC(CNc1ncnc3nc[nH]c13)O2` (stereo not drawn), `O=C(NCc1ccccc1)C1C(=O)N(Cc2ccccc2)C(=O)C1C1(O)CCCC1` (stereo not drawn) is higher in inhibition: -20.2% for the first, 13% for the second.

Going from `COCCCNC(=O)C1CC(=O)N(c2ccc(C)cc2)C1` (stereo not drawn) to `C=C(C)CSc1nc(N)c2c3c(sc2n1)CCC3`, the inhibition falls from -6.1% to -56.2%.
